Experimental data from ChEMBL document CHEMBL5724801, “EUbOPEN Chemogenomics Library - Multiplex” (2024).
Several values for one entry are separate records, joined by “and”; a condition that tells them apart may be missing. Equal entries are not always repeated.

Tested on: U2OS
Experiment: Multiplex assay against U2OS
Type: toxicity, cell-based
Settings: human
In short: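 Four dyes were applied at seeding to live cells: Hoechst33342, BioTracker Green Microtubule Cytoskeleton Dye, MitoTracker Red and Annexin V Alexa Fluor 680. Imaging after compound addition used a CQ1 microscope at 37°C and 5% CO2. CellPathfinder machine-learning gating then sorted cells into Hoechst high-intensity objects or normal cells, normal cells into healthy, pyknosed or fragmented nuclei, and pyknosed cells into mitotic or apoptotic, with tubulin, mitochondrial-mass and membrane-permeability phenotypes given as per cents of healthy-nucleus cells.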

[1] = 12 h, 1 µM, compound concentration 1 uM
[2] = 12 h, 10 µM, compound concentration 10 uM
[3] = 24 h, 1 µM, compound concentration 1 uM
[4] = 24 h, 10 µM, compound concentration 10 uM
[5] = 48 h, 1 µM, compound concentration 1 uM
[6] = 48 h, 10 µM, compound concentration 10 uM

SMILES: O=C(NCC(=O)N1CC[C@H](N[C@H]2CC[C@@](O)(c3ccc(-c4ncccn4)cn3)CC2)C1)c1cccc(C(F)(F)F)c1 [PF-4136309]
- Population Apoptotic (%) [1]: 79% and 93%
- Population Fragmented Nuclei (%) [1]: 25% and 13%
- Population Healthy Nuclei (%) [1]: 64% and 74%
- Population Hoechst High Intensity Objects (%) [1]: 1% and 4%
- Population Membrane Permeable-Phenotype (%) [1]: 6% and 11%
- Population Mitochondria Different-Phenotype (%) [1]: 3% and 5%
- Population Normal (%) [1]: 98% and 95%
- Population Pyknosed Nuclei (%) [1]: 9% and 12%
- Population Tubulin-Different-Phenotype (%) [1]: 4% and 8%
- Total Cell Count [1]: 249 and 138
- Population Apoptotic (%) [2]: 68% and 60%
- Population Fragmented Nuclei (%) [2]: 25% and 22%
- Population Healthy Nuclei (%) [2]: 62% and 66%
- Population Hoechst High Intensity Objects (%) [2]: 4% and 1%
- Population Membrane Permeable-Phenotype (%) [2]: 15% and 25%
- Population Mitochondria Different-Phenotype (%) [2]: 4% and 10%
- Population Mitotic Cells (%) [2]: 31% and 40%
- Population Normal (%) [2]: 95% and 98%
- Population Pyknosed Nuclei (%) [2]: 12% and 11%
- Population Tubulin-Different-Phenotype (%) [2]: 9% and 11%
- Total Cell Count [2]: 242 and 90
- Population Apoptotic (%) [3]: 80% and 91%
- Population Fragmented Nuclei (%) [3]: 22% and 16%
- Population Healthy Nuclei (%) [3]: 69% and 76%
- Population Hoechst High Intensity Objects (%) [3]: 1% and 3%
- Population Membrane Permeable-Phenotype (%) [3]: 4% and 5%
- Population Mitochondria Different-Phenotype (%) [3]: 2% and 4%
- Population Mitotic Cells (%) [3]: 20% and 8%
- Population Normal (%) [3]: 98% and 96%
- Population Pyknosed Nuclei (%) [3]: 8% and 7%
- Population Tubulin-Different-Phenotype (%) [3]: 2%
- Total Cell Count [3]: 304 and 169
- Population Apoptotic (%) [4]: 83% and 75%
- Population Fragmented Nuclei (%) [4]: 23% and 21%
- Population Healthy Nuclei (%) [4]: 62% and 70%
- Population Hoechst High Intensity Objects (%) [4]: 3% and 0%
- Population Membrane Permeable-Phenotype (%) [4]: 10% and 15%
- Population Mitochondria Different-Phenotype (%) [4]: 3% and 11%
- Population Mitotic Cells (%) [4]: 16% and 25%
- Population Normal (%) [4]: 96% and 99%
- Population Pyknosed Nuclei (%) [4]: 13% and 7%
- Population Tubulin-Different-Phenotype (%) [4]: 3% and 7%
- Total Cell Count [4]: 271 and 102
- Population Apoptotic (%) [5]: 87% and 96%
- Population Fragmented Nuclei (%) [5]: 14% and 12%
- Population Healthy Nuclei (%) [5]: 74% and 75%
- Population Hoechst High Intensity Objects (%) [5]: 2% and 3%
- Population Membrane Permeable-Phenotype (%) [5]: 4% and 6%
- Population Mitochondria Different-Phenotype (%) [5]: 3%
- Population Mitotic Cells (%) [5]: 12% and 4%
- Population Normal (%) [5]: 97% and 96%
- Population Pyknosed Nuclei (%) [5]: 11%
- Population Tubulin-Different-Phenotype (%) [5]: 3% and 4%
- Total Cell Count [5]: 443 and 224
- Population Apoptotic (%) [6]: 69% and 92%
- Population Fragmented Nuclei (%) [6]: 22% and 20%
- Population Healthy Nuclei (%) [6]: 61% and 60%
- Population Hoechst High Intensity Objects (%) [6]: 4% and 0%
- Population Membrane Permeable-Phenotype (%) [6]: 9% and 15%
- Population Mitochondria Different-Phenotype (%) [6]: 5% and 8%
- Population Normal (%) [6]: 95% and 100%
- Population Pyknosed Nuclei (%) [6]: 15% and 18%
- Population Tubulin-Different-Phenotype (%) [6]: 4%
- Total Cell Count [6]: 360 and 138

SMILES: Cl.Cl.OCCOCCN1CCN(C(c2ccccc2)c2ccc(Cl)cc2)CC1 (stereo unspecified) [HYDROXYZINE HYDROCHLORIDE]
- Population Apoptotic (%) [1]: 60% and 80%
- Population Fragmented Nuclei (%) [1]: 29% and 13%
- Population Healthy Nuclei (%) [1]: 61% and 78%
- Population Hoechst High Intensity Objects (%) [1]: 0% and 1%
- Population Membrane Permeable-Phenotype (%) [1]: 11% and 9%
- Population Mitochondria Different-Phenotype (%) [1]: 4% and 6%
- Population Mitotic Cells (%) [1]: 40% and 20%
- Population Normal (%) [1]: 99% and 98%
- Population Pyknosed Nuclei (%) [1]: 9% and 7%
- Population Tubulin-Different-Phenotype (%) [1]: 7% and 8%
- Total Cell Count [1]: 208 and 139
- Population Apoptotic (%) [2]: 58% and 88%
- Population Fragmented Nuclei (%) [2]: 20% and 26%
- Population Healthy Nuclei (%) [2]: 66%
- Population Hoechst High Intensity Objects (%) [2]: 1% and 2%
- Population Membrane Permeable-Phenotype (%) [2]: 9% and 5%
- Population Mitochondria Different-Phenotype (%) [2]: 10% and 7%
- Population Normal (%) [2]: 98% and 97%
- Population Pyknosed Nuclei (%) [2]: 13% and 6%
- Population Tubulin-Different-Phenotype (%) [2]: 6% and 7%
- Total Cell Count [2]: 316 and 141
- Population Apoptotic (%) [3]: 96% and 77%
- Population Fragmented Nuclei (%) [3]: 25% and 9%
- Population Healthy Nuclei (%) [3]: 63% and 77%
- Population Hoechst High Intensity Objects (%) [3]: 1% and 2%
- Population Membrane Permeable-Phenotype (%) [3]: 8% and 5%
- Population Mitochondria Different-Phenotype (%) [3]: 4% and 1%
- Population Normal (%) [3]: 98% and 97%
- Population Pyknosed Nuclei (%) [3]: 10% and 12%
- Population Tubulin-Different-Phenotype (%) [3]: 7% and 1%
- Total Cell Count [3]: 232 and 148
- Population Apoptotic (%) [4]: 73% and 61%
- Population Fragmented Nuclei (%) [4]: 23% and 31%
- Population Healthy Nuclei (%) [4]: 63% and 60%
- Population Hoechst High Intensity Objects (%) [4]: 2%
- Population Membrane Permeable-Phenotype (%) [4]: 10% and 12%
- Population Mitochondria Different-Phenotype (%) [4]: 8% and 13%
- Population Mitotic Cells (%) [4]: 26% and 38%
- Population Normal (%) [4]: 97%
- Population Pyknosed Nuclei (%) [4]: 12% and 7%
- Population Tubulin-Different-Phenotype (%) [4]: 4% and 9%
- Total Cell Count [4]: 359 and 168
- Population Apoptotic (%) [5]: 89% and 90%
- Population Fragmented Nuclei (%) [5]: 24% and 14%
- Population Healthy Nuclei (%) [5]: 62% and 76%
- Population Hoechst High Intensity Objects (%) [5]: 2%
- Population Membrane Permeable-Phenotype (%) [5]: 4% and 5%
- Population Mitochondria Different-Phenotype (%) [5]: 3%
- Population Mitotic Cells (%) [5]: 10%
- Population Normal (%) [5]: 97%
- Population Pyknosed Nuclei (%) [5]: 13% and 8%
- Population Tubulin-Different-Phenotype (%) [5]: 4% and 0%
- Total Cell Count [5]: 300 and 230
- Population Apoptotic (%) [6]: 83%
- Population Fragmented Nuclei (%) [6]: 17% and 27%
- Population Healthy Nuclei (%) [6]: 68% and 64%
- Population Hoechst High Intensity Objects (%) [6]: 2% and 5%
- Population Membrane Permeable-Phenotype (%) [6]: 8% and 10%
- Population Mitochondria Different-Phenotype (%) [6]: 6% and 5%
- Population Mitotic Cells (%) [6]: 16%
- Population Normal (%) [6]: 97% and 94%
- Population Pyknosed Nuclei (%) [6]: 13% and 8%
- Population Tubulin-Different-Phenotype (%) [6]: 4% and 5%
- Total Cell Count [6]: 456 and 231

SMILES: Cc1nc2ccc(Oc3ccc(F)cc3)cc2c(=O)n1C[C@H]1CCCN(C(C)C)C1.Cl
- Population Apoptotic (%) [1]: 83% and 60%
- Population Fragmented Nuclei (%) [1]: 25% and 14%
- Population Healthy Nuclei (%) [1]: 64% and 81%
- Population Hoechst High Intensity Objects (%) [1]: 3% and 1%
- Population Membrane Permeable-Phenotype (%) [1]: 9% and 17%
- Population Mitochondria Different-Phenotype (%) [1]: 3% and 7%
- Population Mitotic Cells (%) [1]: 16% and 40%
- Population Normal (%) [1]: 96% and 98%
- Population Pyknosed Nuclei (%) [1]: 10% and 4%
- Population Tubulin-Different-Phenotype (%) [1]: 7% and 9%
- Total Cell Count [1]: 244 and 125
- Population Apoptotic (%) [2]: 65% and 78%
- Population Fragmented Nuclei (%) [2]: 25% and 24%
- Population Healthy Nuclei (%) [2]: 59% and 58%
- Population Hoechst High Intensity Objects (%) [2]: 3% and 4%
- Population Membrane Permeable-Phenotype (%) [2]: 58% and 25%
- Population Mitochondria Different-Phenotype (%) [2]: 61% and 75%
- Population Mitotic Cells (%) [2]: 35% and 21%
- Population Normal (%) [2]: 96% and 95%
- Population Pyknosed Nuclei (%) [2]: 15% and 17%
- Population Tubulin-Different-Phenotype (%) [2]: 63% and 47%
- Population Apoptotic (%) [3]: 78% and 80%
- Population Fragmented Nuclei (%) [3]: 23% and 21%
- Population Healthy Nuclei (%) [3]: 65% and 71%
- Population Hoechst High Intensity Objects (%) [3]: 4% and 2%
- Population Membrane Permeable-Phenotype (%) [3]: 7% and 11%
- Population Mitochondria Different-Phenotype (%) [3]: 5% and 9%
- Population Mitotic Cells (%) [3]: 21% and 20%
- Population Normal (%) [3]: 95% and 97%
- Population Pyknosed Nuclei (%) [3]: 10% and 6%
- Population Tubulin-Different-Phenotype (%) [3]: 4% and 8%
- Total Cell Count [3]: 276 and 146
- Population Apoptotic (%) [4]: 77% and 76%
- Population Fragmented Nuclei (%) [4]: 25% and 22%
- Population Healthy Nuclei (%) [4]: 57% and 52%
- Population Hoechst High Intensity Objects (%) [4]: 4% and 6%
- Population Membrane Permeable-Phenotype (%) [4]: 37% and 22%
- Population Mitochondria Different-Phenotype (%) [4]: 63% and 62%
- Population Mitotic Cells (%) [4]: 22% and 23%
- Population Normal (%) [4]: 95% and 93%
- Population Pyknosed Nuclei (%) [4]: 16% and 24%
- Population Tubulin-Different-Phenotype (%) [4]: 47% and 40%
- Population Apoptotic (%) [5]: 84% and 93%
- Population Fragmented Nuclei (%) [5]: 19%
- Population Healthy Nuclei (%) [5]: 69% and 72%
- Population Hoechst High Intensity Objects (%) [5]: 1% and 0%
- Population Membrane Permeable-Phenotype (%) [5]: 7%
- Population Mitochondria Different-Phenotype (%) [5]: 5%
- Population Mitotic Cells (%) [5]: 15% and 6%
- Population Normal (%) [5]: 98% and 99%
- Population Pyknosed Nuclei (%) [5]: 10% and 7%
- Population Tubulin-Different-Phenotype (%) [5]: 4% and 6%
- Total Cell Count [5]: 371 and 213
- Population Apoptotic (%) [6]: 77% and 88%
- Population Fragmented Nuclei (%) [6]: 29%
- Population Healthy Nuclei (%) [6]: 54% and 51%
- Population Hoechst High Intensity Objects (%) [6]: 5% and 8%
- Population Membrane Permeable-Phenotype (%) [6]: 29% and 27%
- Population Mitochondria Different-Phenotype (%) [6]: 36% and 41%
- Population Mitotic Cells (%) [6]: 22% and 11%
- Population Normal (%) [6]: 94% and 91%
- Population Pyknosed Nuclei (%) [6]: 16% and 19%
- Population Tubulin-Different-Phenotype (%) [6]: 23% and 35%
